From publication PMC10832541 (Microbial Biotechnology, 2024)
Converted amounts (≈) assume the structure as drawn. “Also recorded” adds a separate entry of the source.

Key:
MRSA = experiment: In vitro antibacterial activity; assay type: cell-based, methicillin‐resistant Staphylococcus aureus; details: MRSA strains; CLSI guidelines; range over strains
MRSE = experiment: In vitro antibacterial activity; assay type: cell-based, methicillin‐resistant Staphylococcus epidermidis; details: MRSE strains; CLSI guidelines; range over strains
[1] = tested on: MRSA, MRSE, Enterococcus faecalis and Enterococcus faecium; experiment: In vitro antibacterial activity, MIC range over all tested pathogens; assay type: cell-based; details: E. faecalis and E. faecium strains
Enterococcus faecalis = experiment: In vitro antibacterial activity; assay type: cell-based; details: Enterococcus faecalis strains; CLSI guidelines; range over strains
Enterococcus faecium = experiment: In vitro antibacterial activity; assay type: cell-based; details: Enterococcus faecium strains; CLSI guidelines; range over strains
[2] = in water, compared with NOS‐R at pH 6.0; ref Zhao et al., 2023; cited from earlier work
SrGT822 = experiment: Substrate spectrum of SrGT822; assay type: biochemical, Streptomyces sp. 147326; details: dTDP‐L‐rhamnose as donor; LC-MS analysis; products not purified
How it was run: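 SrGT822 from Streptomyces sp. 147326 carried a C-terminal His-tag in pET22b(+). It was expressed in E. coli BL21(DE3) with 0.5 mM IPTG at 20°C for 12 h and purified by nickel affinity. Seventeen compounds from various classes were tested as acceptors, with dTDP-L-rhamnose as donor, under the optimized reaction parameters.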

[3] = Aqueous solubility at pH 5.0 to 7.0; assay type: physicochemical; details: pH 6, water
How it was run: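 Test compound quantified by HPLC against a standard curve (31.25–1000 ng/mL), with linear regression of peak area against concentration. Aqueous solubility was determined in solutions of pH 5.0 to 7.0, following a previously described method.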

MRSA infection = experiment: In vivo protection of mice infected with MRSA; details: data not shown

Molecule | MIC (MRSA) [mg/L] | MIC (MRSE) [mg/L] | MIC values against all the tested pathogens [1] [mg/L] | MIC (Enterococcus faecalis) [mg/L] | MIC (Enterococcus faecium) [mg/L] | aqueous solubility [2] [µg/mL] | conversion rate (monorhamnosylation as a substrate of SrGT822) (SrGT822) | solubility [3] [µg/mL] | in vivo protection against MRSA infection (MRSA infection)
CN[C@H](CC(C)C)C(=O)N[C@H]1C(=O)N[C@@H](CC(N)=O)C(=O)N[C@H]2C(=O)N[C@H]3C(=O)N[C@H](C(=O)N[C@H](C(=O)O)c4cc(O)cc(O)c4-c4cc3ccc4O)[C@H](O)c3ccc(c(Cl)c3)Oc3cc2cc(c3O[C@@H]2O[C@H](CO)[C@@H](O)[C@H](O)[C@H]2O[C@H]2C[C@](C)(N)[C@H](O)[C@H](C)O2)Oc2ccc(cc2Cl)[C@H]1O [Vancomycin] | 0.25 to 2 | 0.125 to 1 | 0.125 to 2 | 1 to 2 | 1 to 2 | – | – | – | –
C=C(NC(=O)c1csc(-c2nc3c(cc2O)-c2nc(cs2)C(=O)NC(C(C)O)C(=O)N/C(=C\C)c2nc(cs2)C(=O)NC2CC(O)C(=O)OCc4cccc5[nH]c(c(C)c45)C(=O)SCC(NC(=O)c4csc2n4)c2nc-3cs2)n1)C(N)=O (stereo not shown) [NOS, Nosiheptide] | – | – | – | 0.0078 to 0.0156 | 0.0078 to 0.0156 | 0.0283 (≈ 0.0232 µM) | – | – | –
nocathiacin I [compound 17] | – | – | – | – | – | – | below 60% | – | –
C=C(NC(=O)c1csc(-c2nc3c(cc2O[C@@H]2O[C@@H](C)[C@H](O)[C@@H](O)[C@H]2O)-c2nc(cs2)C(=O)NC(C(C)O)C(=O)N/C(=C\C)c2nc(cs2)C(=O)NC2CC(O)C(=O)OCc4cccc5[nH]c(c(C)c45)C(=O)SCC(NC(=O)c4csc2n4)c2nc-3cs2)n1)C(N)=O (stereo partly shown) [NOS‐R] | 0.03125 to 0.0625 | 0.03125 to 0.0625 | 0.0078 to 0.0625 | 0.0078 to 0.0156 | 0.0078 to 0.0156 | – | – | 0.526 (≈ 0.384 µM) | new protective effect against MRSA infection in mice; also recorded: potential in vivo protection
